Source: PubChem BioAssay (The Scripps Research Institute Molecular Screening Center)
M4 PAM = CHRM4 positive allosteric modulation; P08173; CHO-K1 hM4/Gqi5, Fluo-8 calcium fluorescence, ACh EC20; 0% = ACh EC20, 100% = maximal ACh; AID 624126; actives 0.4% (n = 360,000); activation, % at 3 µM;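 active means activation above its plate's cutoff, the mean activation of sample wells plus 3 SD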
Target sequence (P08173 whole entry, looked up): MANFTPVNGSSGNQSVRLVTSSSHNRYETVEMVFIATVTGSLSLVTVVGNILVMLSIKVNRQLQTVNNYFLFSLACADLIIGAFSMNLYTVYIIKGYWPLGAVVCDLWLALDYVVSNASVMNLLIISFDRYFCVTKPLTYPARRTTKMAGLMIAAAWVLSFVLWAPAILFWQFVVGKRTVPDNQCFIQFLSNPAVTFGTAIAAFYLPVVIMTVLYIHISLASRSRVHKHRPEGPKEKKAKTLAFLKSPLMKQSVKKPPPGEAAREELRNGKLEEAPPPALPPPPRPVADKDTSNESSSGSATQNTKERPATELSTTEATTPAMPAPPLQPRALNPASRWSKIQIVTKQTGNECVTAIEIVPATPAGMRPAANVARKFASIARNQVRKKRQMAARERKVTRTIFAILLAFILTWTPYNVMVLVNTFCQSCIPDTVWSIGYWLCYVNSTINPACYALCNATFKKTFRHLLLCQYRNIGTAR
M5 antag = CHRM5 antagonism in calcium assay; P08912; CHO-hM5 cells, Fluo-8 calcium fluorescence, ACh EC80; inhibition, % at 3 µM; actives 0.59% (n = 360,000); AID 624040;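 active means inhibition above a per-plate cutoff, the mean of that plate's test compounds plus 3 SD, cut at about 27% in these data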;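 further: 0% = acetylcholine EC80 with DMSO and 100% = DMSO without agonist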
CHRM5 agonist = CHRM5 agonism in calcium assay. P08912. CHO-K1 hM5 cells, Fluo-8 calcium fluorescence; 0% DMSO wells, 100% maximal acetylcholine response. activation, % at 3 µM. actives 0.19% (n = 360,000);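 active means activation above the run's mean over test compounds plus 3 SD, cut at about 23% in these data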;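 further: signal is peak over basal fluorescence ratio across the kinetic read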
M5 PAM = potentiates acetylcholine response at human M5 receptor | P08912 | CHO-K1 hM5, Fluo-8 calcium, ACh EC20 PAM; 0% = ACh EC20, 100% = ACh EC100 | activation, % at 3 µM | actives 0.3% (n = 360,000) | AID 624038;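 active means activation above the run cutoff, the mean activation of all test compounds plus 3 SD, cut at about 18% in these data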
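System: CHO-K1 cell line with stable human muscarinic M5 receptor expression | Also added: EC20 acetylcholine as agonist stimulus | Compound: One concentration, 3 µM final (nominal) | Timing: Fluo-8 loading 80 min at 37 °C plus 30 min room temperature | Measured by: Fluo-8 calcium dye fluorescence, kinetic read | Read-out basis: % activation, ACh-normalized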
M4 ag = agonists of human muscarinic M4 receptor (CHRM4). P08173. CHO-K1 hM4/Gqi5, Fluo-8 calcium fluorescence; vehicle 0%, full acetylcholine response 100%. activation, % at 3 µM. actives 0.14% (n = 360,000). AID 624127;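 active means activation above the run mean over all test wells plus 3 SD, cut at about 32% in these data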;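 further: peak over basal fluorescence ratio per well then scaled between controls; 0% = DMSO wells and 100% = acetylcholine at EC100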
M4 antag = CHRM4 antagonism in calcium assay; actives 0.73% (n = 360,000); CHO-hM4 cells, ACh EC80, Fluo-8 calcium fluorescence; AID 624125; inhibition, % at 3 µM; P08173;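 active means inhibition above its plate's cutoff, the mean inhibition of sample wells plus 3 SD, cut at about 27% in these data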;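 further: 0% = acetylcholine EC80 with DMSO and 100% = DMSO without agonist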
* hit, by the source's call; . = no result shown. This is a sample that favours compounds with a hit; in the whole collection about 1.8% have one here.

SMILES | M4 PAM | M5 antag | CHRM5 agonist | M5 PAM | M4 ag | M4 antag
CCN(CC)C(=O)CSc1ccc(C(F)(F)F)cc1[N+](=O)[O-] | 7.5 | 7.8 | -1.7 | -3.7 | 2.4 | -7.3
CC(=O)c1cc2c(cc1NS(=O)(=O)c1cccc(C(=O)O)c1)OCO2 | -6.0 | -1.8 | -0.6 | 0.7 | -0.1 | -5.3
CN(C(=O)CCNC(=O)Cn1cnc2ccccc2c1=O)c1ccc(Br)cc1 | -4.0 | 6.2 | -0.5 | 0.4 | 0.8 | 9.4
CN1[C@@H]2CC(OC(=O)[C@H](CO)c3ccccc3)C[C@H]1[C@@H]1O[C@@H]12 (stereo partly specified) | -17.5 | . | . | . | -0.1 | 100.0*
Cn1nc(C(C)(C)C)cc1NC(=O)Nc1cc(Cl)cc(Cl)c1 | -1.9 | 34.3* | 4.9 | -23.6 | 16.4 | 3.6
OCCNC(=S)NCCc1ccccc1 | 3.0 | -8.5 | -2.5 | 6.7 | 0.9 | 2.8
C[C@H](CO)N1C[C@H](C)[C@@H](CN(C)Cc2ccccc2)OCc2cnnn2CCCC1=O | -1.8 | 21.1 | 0.6 | -3.8 | 0.6 | 5.8
CC(=O)Nc1ccc(C(=O)N2CCc3cc4c(cc3C2C)OCCCO4)cc1 (stereo unspecified) | -14.4 | 2.9 | -5.7 | -2.8 | 0.6 | 38.8*
O=c1c(O)c(-c2ccc(O)c(O)c2)oc2cc(O)cc(O)c12 | 14.0 | -14.8 | 10.3 | 20.6* | 0.9 | -14.1
CCCCNC(=O)C1(C)CCN1C(=O)c1oc2ccccc2c1C (stereo unspecified) | 5.4 | 3.8 | -1.9 | -2.1 | 1.1 | -11.4
Cc1cnc(C(=O)OCC(=O)NC(C)c2ccccc2)cn1 (stereo unspecified) | 5.4 | 11.2 | -0.8 | 3.6 | 0.6 | 1.4
Clc1ccc(OCCn2ccnc2)c(Br)c1 | 0.3 | 8.0 | -11.5 | 27.0* | -0.3 | 1.0
O=C(CCNC(=O)c1ccc([N+](=O)[O-])cc1)NNC(=O)c1ccccc1F | 26.0* | -3.4 | 1.2 | 1.1 | 0.0 | -11.2
COc1ccccc1C(=O)COC(=O)C1CCN(S(=O)(=O)c2ccccc2)CC1 | -4.4 | 4.0 | 0.8 | -2.0 | 0.7 | 6.0
O=C(c1cccs1)N1CCN=C1SCc1cccnc1 | 12.5 | 21.6 | 7.9 | 19.7* | 2.9 | -6.6
COc1ccc(-c2c(C)oc3c(CN4CCOCC4)c(O)ccc3c2=O)cc1OC | -4.5 | 10.8 | -3.5 | -4.8 | 0.2 | -1.2
O=[N+]([O-])c1c(Nc2ccccc2O)ccc2nonc12 | -8.4 | -4.6 | -2.1 | 3.5 | 1.6 | 8.0
COc1ccc(NC(=O)Nc2ccc(OCC(=O)N3CCOCC3)cc2)cc1OC | -8.1 | 8.1 | 0.1 | -3.6 | 0.7 | 10.5
O=C(Nc1ccccc1)Nc1ccc2nnsc2c1 | -55.5 | 44.4* | 6.1 | -35.5 | 27.1 | 30.3*
CC(C)NC(=O)c1ccc2c(=O)n(C3CCCC3)c(=S)[nH]c2c1 | 6.8 | -1.1 | -1.7 | 0.6 | 0.3 | 4.2
COc1cc(C(=O)Nc2ccc3c(c2)N(C(=O)CCN(C)C)c2ccccc2CC3)cc(OC)c1OC | -21.2 | 16.5 | -8.9 | -20.6 | 0.7 | 30.4*
CC(=O)Nc1ccc(S(=O)(=O)NC2(c3ccccc3)C(=O)N(C)C(=O)N(C)C2=O)cc1 | 2.3 | 6.2 | -0.5 | -1.0 | 0.6 | 0.2
Cc1nc(-c2ccc(S(=O)(=O)Nc3ccc(S(N)(=O)=O)cc3)cc2)co1 | 13.6* | -16.1 | -1.2 | 20.8* | 0.6 | -7.8
O=[N+]([O-])/C=C/c1cn(Cc2ccc(Cl)cc2)c2ccccc12 | -6.8 | 33.1* | 0.7 | 7.1 | 0.2 | 3.7
CCOC(=O)CCc1nn(C)c(=O)c2ccccc12 | 7.7 | 66.6* | -2.8 | -13.8 | 3.2 | -0.3
SMILES | M4 PAM | M5 antag | CHRM5 agonist | M5 PAM | M4 ag | M4 antag
CN(C)c1ccc(C=NN2C(=O)CSC2=S)c(Cl)c1 | -3.9 | 24.1 | 25.8* | -11.4 | 5.4 | 1.4
CC1=CC(C)(C)NC(=S)N1c1ccccc1C | -5.0 | 16.3 | -0.1 | -2.3 | 0.9 | 12.3
Cc1coc2c1c(C)cc1oc(=O)c(CC(=O)NCCCN3CCCC3=O)c(C)c12 | 1.3 | 2.0 | 0.2 | 0.0 | 0.0 | 2.4
Cc1ccccc1NC1=NS(=O)(=O)c2ccccc21 | 1.7 | -3.8 | -1.3 | 0.6 | 0.3 | -10.1
CN1C(=O)c2c(C(=O)Nc3ccc(Oc4ccncc4)cc3)[nH]c(-c3ccccc3)c2C1=O | 2.0 | 3.3 | 9.3 | -3.0 | 1.4 | -7.0
Cc1cc(Br)ccc1NC(=O)CNC(=O)CN1C(=O)NC2(CCCCCC2)C1=O | -0.7 | 6.8 | 1.2 | -3.2 | 2.3 | -0.6
CN1CCC(=C2c3ccccc3CC(=O)c3sccc32)CC1 | -17.0 | 98.1* | 0.5 | -18.9 | 5.9 | 71.5*
CCN(CC)S(=O)(=O)c1ccc(NC(=O)c2cc(-c3cccs3)nc3ccccc23)cc1 | -2.2 | 16.8 | -1.0 | -9.5 | 6.2 | 0.2
O=C(CCC1CCCC1)NNC(=O)c1ccccc1O | 0.9 | -1.5 | -0.8 | 2.9 | 0.6 | 0.5
CCCCNC(=O)CN(Cc1ccco1)S(=O)(=O)c1ccc(C(C)=O)cc1 | 1.7 | 3.4 | 2.4 | -9.3 | 6.6 | 0.9
O=S(=O)(Nc1ccc(S(=O)(=O)N2CCCC2)cc1)c1ccc(F)cc1 | 3.4 | -3.6 | -2.0 | 7.7 | 2.3 | -0.9
O=C(NCc1cccc(F)c1)c1cccc2c1C(=O)c1ccc(N3CCC(Cc4ccccc4)CC3)cc1S2(=O)=O | -2.2 | 27.8* | 13.7 | -5.8 | 11.9 | 2.2
COc1cc(/C=C2\SC(=O)N(c3cccc(Cl)c3)C2=O)cc([N+](=O)[O-])c1O | 23.4* | -7.8 | 0.5 | 11.1 | -0.1 | -8.7
Cc1ccc(C(=O)Nc2ccccc2C(=O)N2CC(C)OC(C)C2)cc1 (stereo unspecified) | 1.2 | 7.2 | -0.4 | -5.0 | 0.1 | 1.1
Cn1nnc2cc(C(=O)NC3CC3)ccc21 | 9.8 | 8.5 | 0.3 | 40.0* | -0.1 | 10.8
COc1cc(/C=C2\SC(=O)N(c3ccc(Cl)cc3)C2=O)cc([N+](=O)[O-])c1O | 3.1 | 10.0 | 0.0 | 2.3 | -0.5 | 17.2
COc1ccc(CCNc2ncnc3c2oc2ccccc23)cc1OC | -21.3 | 50.3* | 6.7 | -16.1 | 20.7 | 26.2
COc1ccc(CC(=O)Nc2cccc(-c3nnc(-c4cccc(C)c4)o3)c2)cc1OC | -20.9 | 35.9* | 7.4 | -24.5 | 21.2 | 21.3
CCN(CC(=O)Nc1ccc(NC(C)=O)cc1)C(=O)c1ccc(=O)n(C)n1 | 5.5 | -2.8 | 3.2 | -0.4 | 1.0 | 5.9
Brc1ccc(CN2CCN(c3ccccn3)CC2)s1 | 28.8* | -4.8 | -1.1 | 2.9 | -1.9 | -8.4
CC(=O)Nc1ccc(/C=N/N2CCCCC2)cc1 | -11.2 | -17.3 | 14.9 | 19.8* | 1.0 | 2.2
